Measurements of several laboratories.
Lines come from different studies, so protocols differ.
Target: Serine/threonine-protein kinase D3 (PRKD3, Homo sapiens, UniProt O94806)
One construct used (O94806 1-890): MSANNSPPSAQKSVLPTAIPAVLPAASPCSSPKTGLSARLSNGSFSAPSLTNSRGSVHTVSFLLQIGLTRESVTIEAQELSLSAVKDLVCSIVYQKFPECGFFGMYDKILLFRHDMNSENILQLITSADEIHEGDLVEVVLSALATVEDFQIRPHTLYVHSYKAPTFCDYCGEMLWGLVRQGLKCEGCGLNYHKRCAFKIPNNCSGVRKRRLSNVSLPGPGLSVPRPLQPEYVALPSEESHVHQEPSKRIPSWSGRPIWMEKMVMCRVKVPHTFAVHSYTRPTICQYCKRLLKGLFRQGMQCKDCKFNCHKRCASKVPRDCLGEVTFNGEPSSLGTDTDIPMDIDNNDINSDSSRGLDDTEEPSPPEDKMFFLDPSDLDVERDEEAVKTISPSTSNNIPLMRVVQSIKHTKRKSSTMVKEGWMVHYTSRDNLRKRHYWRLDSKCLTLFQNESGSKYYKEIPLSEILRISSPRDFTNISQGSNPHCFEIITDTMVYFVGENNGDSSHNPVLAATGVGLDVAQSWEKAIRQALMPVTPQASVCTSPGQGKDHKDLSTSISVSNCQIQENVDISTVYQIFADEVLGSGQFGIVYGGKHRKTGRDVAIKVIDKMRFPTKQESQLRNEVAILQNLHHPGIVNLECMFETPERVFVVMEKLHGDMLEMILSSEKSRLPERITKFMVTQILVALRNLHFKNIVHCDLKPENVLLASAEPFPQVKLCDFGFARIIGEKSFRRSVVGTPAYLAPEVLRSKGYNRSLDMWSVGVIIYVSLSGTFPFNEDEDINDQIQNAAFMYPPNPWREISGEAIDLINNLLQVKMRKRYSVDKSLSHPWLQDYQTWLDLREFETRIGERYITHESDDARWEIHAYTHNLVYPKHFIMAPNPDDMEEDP

CC(C)(C)c1cc(C=C(C#N)C#N)cc(Br)c1O — remaining activity (enzyme activity, inhibitor; 0.5 µM): 92.7%
Cc1nn(C)cc1-c1nc2c(N3CCN(Cc4ccc(Cl)cc4)CC3)c(Cl)cnc2[nH]1 — remaining binding (binding, competition with immobilised ligand; 1 µM): 100%
O=c1[nH]c2ccccc2n1C1CCN(Cc2ccc(-c3[nH]c4cc5ncnc5cc4nc3-c3ccccc3)cc2)CC1 — remaining signal (cell-free assay; 0.5 µM): 99.5%
COc1cc(Nc2ncc(F)c(Nc3ccc4c(n3)NC(=O)C(C)(C)O4)n2)cc(OC)c1OC — inhibition (binding; 10 µM): 0%
Cn1cncc1[C@](O)(COc1ccc(C#N)cc1-c1ccc(OC(F)(F)F)cc1)c1ccc(C#N)cc1 — remaining binding (cell-free assay, competition with immobilised ligand; 1 µM): 100%
Cn1cc(-c2cc(F)cc(N3CCn4c(cc5c4CCCC5)C3=O)c2CO)cc(Nc2ccc(N3CCN(C4COC4)CC3)cn2)c1=O — inhibition (enzyme activity, inhibitor; 0.1 µM): 11%
COc1ncccc1-c1cnn2ccc(N3CCN(C(=O)OC(C)C)CC3)nc12 — remaining binding (binding, competition with immobilised ligand; 1 µM): 100%
Nc1ncc(-c2nc(N3CCOCC3)nc(N3CCOCC3)n2)c(C(F)F)n1 — remaining binding (binding, competition with immobilised ligand; 10 µM): 67%
N#CC1(c2ccccn2)CCN(Cc2cc(C(=O)O)c(=O)n3ccccc23)CC1 — remaining binding (cell-free assay, competition with immobilised ligand; 1 µM): 98%
